# Bioassay records: PubChem, several laboratories
# Beta cell apopt – blocks beta cell apoptosis; INS-1E cytokine-induced death, ATP luminescence, 48 h; percent of positive-control rescue, neutral wells zero; actives 0.8% (n = 300,000); AID 435005; protection from apoptosis, % (concentration not given with the values);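 active = Every replicate reaches about 75%, or at least half do and their mean reaches it too, limit read from the data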;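 note: 0% = cytokine-treated negative control wells and 100% = positive control rescue; higher means more ATP so stronger rescue from cytokine killing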
# CSC inhib – blocks cancer stem cells. inhibition, % at 7.5 µM. cancer stem cell-like cells viability, luminescence. AID 2717. actives 1.1% (n = 300,000); in the data active = inhibition above about 75%; tested in HMLE shEcad cells
# XBP1 UPR activ – activators of adaptive arm of unfolded protein response (XBP1). CHO-XBP1 luciferase reporter, IRE1-XBP1 UPR activation, luminescence; percent of tunicamycin response, DMSO as zero. activation, % at 20 µM. actives 0.33% (n = 330,000);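 active = versus positive control, 20 µM dose yields 30% or more activation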;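 note: 100% = tunicamycin at 10 µg/mL and 0% = DMSO only wells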
#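 Assay system: IRE1-XBP1 luciferase reporter CHO line. Input: 1000 cells/well. Buffer or medium: F12 with 10% serum. Doses: 20 µM, 1% DMSO. Times: overnight seeding at 37 °C, 6 h compound treatment at 37 °C. Technique: Steady-Glo luciferase glow luminescence, 10 min after reagent addition.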
# SKKanGAS inh – inhibitors of SKKanGAS S. pyogenes growth in kanamycin (SK-promoter or general growth effect); BacTiter-Glo, 6 h; inhibition, % at 7.5 µM; actives 1.3% (n = 300,000);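 active = mean replicate score, as percent of positive control median, at least 50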;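 note: strain carries kanamycin resistance gene driven by streptokinase promoter and grows in 40 µg/ml kanamycin; loss of luminescence reflects streptokinase promoter inhibition or plain growth inhibition; 0% = median of DMSO wells and 100% = positive control at its reference dose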
# CHOP UPR activ – apoptotic UPR (CHOP) activation. activation, % at 10 µM. actives 0.34% (n = 330,000). CHO-CHOP luciferase reporter, luminescence; percent of tunicamycin response over DMSO baseline;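 active = at 10 µM dose, activation of 40% or more, normalized to positive control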;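 note: 100% = tunicamycin at 10 µg/mL and 0% = DMSO alone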
#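 measured by = luciferase luminescence | assay system = CHO-CHOP cells, stable luciferase reporter of PERK-eIF2a-CHOP signalling | amount = 500 reporter cells seeded per well | timing = 6 h compound exposure at 37 °C after overnight seeding | controls = positive tunicamycin 10 µg/mL, negative DMSO alone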
# Mdm2 MdmX PPI – inhibitors of human Mdm2/MdmX interaction | O15151+Q00987 | SaOS-2 split-luciferase Mdm2/MdmX complementation, luminescence | inhibition, % at 8 µM | actives 3% (n = 330,000);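 active = inhibition of at least 50% at 8 µM in the primary screen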
# Target sequence (O15151 whole entry, looked up): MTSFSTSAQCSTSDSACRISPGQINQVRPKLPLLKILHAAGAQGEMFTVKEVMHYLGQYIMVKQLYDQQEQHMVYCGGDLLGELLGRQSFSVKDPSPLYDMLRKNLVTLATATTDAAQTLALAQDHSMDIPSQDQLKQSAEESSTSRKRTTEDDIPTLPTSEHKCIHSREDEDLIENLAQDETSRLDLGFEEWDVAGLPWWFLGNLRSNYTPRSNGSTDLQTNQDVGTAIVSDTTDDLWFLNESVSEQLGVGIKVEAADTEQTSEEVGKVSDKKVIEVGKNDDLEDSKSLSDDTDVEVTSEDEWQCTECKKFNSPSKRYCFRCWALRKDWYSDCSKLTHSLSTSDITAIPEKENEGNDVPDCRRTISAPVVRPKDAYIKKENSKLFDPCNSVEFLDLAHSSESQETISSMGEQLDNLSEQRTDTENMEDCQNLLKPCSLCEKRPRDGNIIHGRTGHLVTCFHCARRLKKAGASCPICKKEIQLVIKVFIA
# Target sequence (Q00987 whole entry, looked up): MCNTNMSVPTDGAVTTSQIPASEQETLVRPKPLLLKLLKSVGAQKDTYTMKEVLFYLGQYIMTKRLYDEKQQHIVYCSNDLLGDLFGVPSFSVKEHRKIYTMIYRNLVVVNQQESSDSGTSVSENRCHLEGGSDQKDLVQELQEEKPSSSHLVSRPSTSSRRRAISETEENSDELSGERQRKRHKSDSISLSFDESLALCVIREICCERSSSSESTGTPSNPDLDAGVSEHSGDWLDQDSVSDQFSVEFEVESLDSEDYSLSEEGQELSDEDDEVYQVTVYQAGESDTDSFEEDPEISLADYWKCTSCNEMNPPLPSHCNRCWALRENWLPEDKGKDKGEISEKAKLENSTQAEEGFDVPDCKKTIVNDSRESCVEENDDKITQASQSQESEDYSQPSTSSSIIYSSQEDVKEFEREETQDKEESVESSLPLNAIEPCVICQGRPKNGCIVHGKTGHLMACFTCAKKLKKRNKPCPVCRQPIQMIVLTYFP
# CHOP UPR conf – apoptotic UPR (CHOP) activation, confirmed. actives 64% (n = 1,000). activation, % at 10 µM. shares compounds with CHOP UPR activ. CHO-CHOP cells, CHOP-luciferase reporter luminescence; percent of tunicamycin response, DMSO as zero. AID 463112; in the data active = activation above about 33%;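 note: 0% = DMSO wells and 100% = tunicamycin 10 µg/mL wells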
# The depositor's hits bear a star; ? = inconclusive; . = no result shown; ! = not active in a repeat. Shown are actives, neighbours in structure and some others; about 4.8% of the full set was active somewhere.
SMILES,Beta cell apopt,CSC inhib,XBP1 UPR activ,SKKanGAS inh,CHOP UPR activ,Mdm2 MdmX PPI,CHOP UPR conf
CC1CCCCC1NC(=O)NC(=O)CCl (stereo not given),5.5,-7.8,-1.6,-9.9,42.1*,33.0,6.6
CN(C)C(=O)CCc1ccc2c3c([nH]c2c1)[C@]1(CCC2CCCC2)[C@@H](C(=O)N2CCOCC2)C[C@H](CC(=O)NCCN2CCOCC2)C(=O)N1CC3,.,.,1.9,.,2.4,-6.1,.
COC(=O)c1ccc(/C=C2\SC(=S)N(CCCC(=O)NCCCN3CCOCC3)C2=O)cc1,-13.1,15.4,-8.0,-2.0,-3.8,17.0,.
Cc1ccccc1NC(=O)CSc1nnc(Cc2ccccc2)c(=O)n1N,-1.3,-8.6,1.6,-0.8,1.9,10.2,.
CCOC(=O)C1=C(Cc2ccc(Cl)cc2)C(=O)c2ccccc2C1=O,6.4,55.8,-1.1,20.5,117.7*,21.6,37.4*
O=[N+]([O-])c1ccccc1S(=O)(=O)Nc1cccc(-c2ccc3nncn3n2)c1,-0.3,1.0,-1.9,23.6,0.8,14.3,.
COc1cc(/C=N/NC(=O)c2ccc(N)cc2)ccc1OC(=O)c1cccc(C)c1,-3.3,-13.4,0.8,23.2,1.3,20.6,.
CCSc1nc(-c2ccc(OC)cc2)cc(-c2ccccc2)c1C#N,24.0,-6.8,-1.1,-1.3,-2.3,20.5,.
O=C(NC1CCCC1)C(c1ccc(F)cc1)N(Cc1ccc(Cl)cc1)C(=O)CCl (stereo not given),-7.2,-2.0,1.8,-2.4,149.1*,10.7,70.3*
S=C(Nc1ccccc1)Nc1nccs1,22.5,11.2,19.5,35.5,103.8*,-39.7,59.5*
COc1ccc([N+](=O)[O-])cc1N(CC(=O)NCCSc1ccc(C)cc1)S(C)(=O)=O,-1.4,16.0,-0.4,9.9,0.1,4.0,.
CCCN(CC(=O)Nc1ccccc1C)C(=O)c1nn(CC)c(=O)c2ccccc12,-0.2,.,-1.8,.,-0.5,22.4,.
O=S(=O)(Nc1cccc(S(=O)(=O)N2CCCCC2)c1)c1ccccc1F,-3.5,-8.9,0.3,.,-0.3,13.9,.
CC(=O)Nc1ccc2nc(NC(=O)c3ccc([N+](=O)[O-])o3)sc2c1,.,38.3,0.9,19.8,61.3*,10.2,24.9
O=C(Oc1ccccc1/C=C\C(=O)c1cc2ccccc2o1)c1ccccc1,-2.0,60.3,27.4,-21.4,73.1*,-45.6,243.9*
CN(C)c1ccc(S(=O)(=O)N2CCCCC2)cc1NC(=O)C1=NN(c2ccccc2)C(=O)CC1,.,1.1,-1.2,10.5,-2.1,26.0,.
COc1ccccc1N1CCN(/N=C/c2ccc(O)c(O)c2)CC1,-17.3,-5.9,9.4,7.8,184.2*,-3.1,101.3*
CC(C)NC(=O)c1cnc(N2CCN(c3ccccn3)CC2)c2ccccc12,0.5,4.1,-2.8,-8.3,0.8,-5.1,.
C[C@H](CCC(=O)O)[C@H]1CC[C@H]2[C@@H]3[C@H](O)C[C@@H]4C[C@H](O)CC[C@]4(C)[C@H]3CC[C@]12C,-3.6,-8.5,-8.0,.,-1.8,-22.9,.
Cc1cc(C)cc(C(=O)Nc2nc3ccccc3[nH]2)c1,34.3,17.7,13.6,?,7.5,-54.5,.
Cc1c(CCC(=O)O)c(=O)oc2c(C)c3occ(-c4ccc(Br)cc4)c3cc12,6.2,3.7,2.4,45.6,4.1,27.1,.
CC(=O)c1cccc(NC(=O)C2CCN(C(=O)c3cccs3)CC2)c1,-17.5,-2.4,-0.3,-2.5,2.0,9.6,.
Brc1ccccc1CN1CCN(Cc2c[nH]c3ccccc23)CC1,130.1*,3.7,-8.3,-2.5,41.5*,48.3,153.4*
COc1ccccc1N1C(=O)C=C(Sc2nc(C)cc(C)n2)C1=O,2.4,13.4,2.1,2.1,61.6*,-5.4,56.1*
O=C(/C=C/c1ccc(O)c(O)c1)c1ccccc1O,-3.4,43.9,4.8,-4.9,93.1*,-73.9,81.3*
SMILES,Beta cell apopt,CSC inhib,XBP1 UPR activ,SKKanGAS inh,CHOP UPR activ,Mdm2 MdmX PPI,CHOP UPR conf
Fc1ccc(NC(=S)Nc2nccs2)cc1,43.3,19.3,8.6,17.8,75.2*,-40.3,80.3*
CCc1cccc2c(C(=O)CCl)c[nH]c12,-20.9,12.3,-0.3,.,84.1*,18.3,66.2*
c1ccc(C2=Nn3c(nnc3-c3cccs3)SC2)cc1,.,-17.2,-0.5,-0.7,-0.8,3.7,.
COC(=O)Oc1ccc(/C=C/C(=O)OC(C)C)cc1OC(=O)OC,29.3,58.1,13.7,5.0,130.5*,-2.3,61.0*
COc1cccc2sc(Nc3nnc(-c4cccs4)o3)nc12,67.6,63.5,5.0,91.9*,55.3*,19.5,59.7*
Cc1ccc(-n2ncc3c(N4CCCC(C)C4)ncnc32)c(C)c1 (stereo not given),17.5,36.9,-1.0,-5.1,5.7,-148.9,.
COC(=O)c1c(NC(=O)C(Cl)Cl)sc2c1C(C(=O)OC)CC2 (stereo not given),.,.,18.5,-0.5,44.7*,38.2,29.5
CC(C)(C)c1ccc(OCc2ccc(C(=O)N/N=C/c3ccc(O)c(O)c3)cc2)cc1,94.7*,88.9*,19.8,61.6*,40.9*,15.7,26.6
C[n+]1c(/C=C/c2ccc(O)cc2)ccc2ccccc21,10.6,4.8,4.5,9.9,5.3,-36.5,.
Cc1ccc(/C=C2\CCC3=C2OC(N)=C(C#N)C3c2ccc(C)cc2)cc1 (stereo not given),3.7,9.5,13.2,12.2,91.8*,19.8,80.8*
COc1ccc(CCNC(=O)c2coc(=O)c(Br)c2)cc1,2.8,?,-1.2,-0.5,116.0*,44.4,56.3*
CCOC(=O)c1c(NC(=O)CSc2nnnn2-c2ccc(OC)cc2)sc(C)c1C,-4.2,-8.7,0.7,-9.1,56.7*,-14.8,1.1
CN=c1scc(-c2ccco2)n1/N=C/c1ccc(O)c(O)c1,.,.,-3.3,-9.9,51.9*,-41.7,69.8*
Cn1c(=O)[nH]c(=O)c2c1nc(N/N=C/c1ccncc1)n2Cc1ccc(F)cc1,2.7,-30.0,-1.8,-9.2,2.3,27.3,.
Cc1ccc(N=C2C(=S)N(c3ccc(C)cc3)C(=N)N2/N=C/c2ccc(Cl)cc2)cc1,-3.9,5.2,7.3,19.5,56.5*,-30.6,17.2
CCCNC(=O)C(Cc1ccc(Cl)cc1)NC(=O)c1ccc(C#N)cc1 (stereo not given),-5.4,-21.5,-1.2,.,0.2,33.5,.
Cc1cc(C(C)(C)C)cc(C)c1CCNC(=O)c1ccc[n+]([O-])c1,-0.7,2.4,-4.9,-4.7,3.7,37.5,.
COc1ccc(C(=O)C(C)OC(=O)CNC(=O)c2ccco2)cc1 (stereo not given),-4.0,9.9,-1.0,.,-1.8,-24.1,.
CN(C(=O)c1cccc(NC(=O)c2cccs2)c1)c1ccccc1,5.0,-1.4,-3.4,-14.3,1.0,14.3,.
